In ChEMBL document CHEMBL3627695, “1-Benzyl-2-methyl-3-indolylmethylene barbituric acid derivatives: Anti-cancer agents that target nucleophosmin 1 (NPM1)” (Bioorg Med Chem, 2015):

Key:
CCRF-CEM = experiment: Anticancer activity against human CCRF-CEM cells after 48 hrs by sulforhodamine B assay; assay type: functional
Summary of the method: (§1)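 NCI-60 human tumour cell line panel. Compounds dissolved in DMSO/H2O and tested at five 10-fold dilutions (10⁻⁴ M to 10⁻⁸ M) for 48 hr. GI50 is the molar concentration giving 50% reduction in net cell growth relative to cell numbers on day 0.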

HL-60(TB) = experiment: Anticancer activity against human HL-60(TB) cells after 48 hrs by sulforhodamine B assay; assay type: functional; settings: HL-60, 48 h; summary of the method: as §1
K562 = experiment: Anticancer activity against human K562 cells after 48 hrs by sulforhodamine B assay; assay type: functional; settings: K562, 48 h; summary of the method: as §1
[1] = Anticancer activity against human MOLT4 cells after 48 hrs by sulforhodamine B assay; assay type: functional; settings: MOLT-4, 48 h; summary of the method: as §1
[2] = Anticancer activity against human RPMI8226 cells after 48 hrs by sulforhodamine B assay; assay type: functional; settings: RPMI-8226, 48 h; summary of the method: as §1
SR = experiment: Anticancer activity against human SR cells after 48 hrs by sulforhodamine B assay; assay type: functional
Summary of the method: (§2)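 NCI-60 panel protocol. Compounds were dissolved in DMSO/H2O and tested at five 10-fold concentrations (10⁻⁴ to 10⁻⁸ M) with 48 hr incubation. GI50 is the molar concentration giving a 50% reduction in net cell growth relative to cell numbers on day 0.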

A549 = experiment: Anticancer activity against human A549/ATCC cells after 48 hrs by sulforhodamine B assay; assay type: functional; settings: A549, 48 h; summary of the method: as §1
HOP-62 = experiment: Anticancer activity against human HOP62 cells after 48 hrs by sulforhodamine B assay; assay type: functional; settings: HOP-62, 48 h; summary of the method: as §1
[3] = Anticancer activity against human HOP92 cells after 48 hrs by sulforhodamine B assay; assay type: functional; settings: HOP-92, 48 h; summary of the method: as §1
NCI-H226 = experiment: Anticancer activity against human NCI-H226 cells after 48 hrs by sulforhodamine B assay; assay type: functional; settings: NCI-H226, 48 h; summary of the method: as §1
NCI-H322M = experiment: Anticancer activity against human NCI-H322M cells after 48 hrs by sulforhodamine B assay; assay type: functional; summary of the method: as §1
NCI-H460 = experiment: Anticancer activity against human NCI-H460 cells after 48 hrs by sulforhodamine B assay; assay type: functional; settings: NCI-H460, 48 h; summary of the method: as §1
NCI-H522 = experiment: Anticancer activity against human NCI-H522 cells after 48 hrs by sulforhodamine B assay; assay type: functional; settings: NCI-H522, 48 h; summary of the method: as §1
[4] = Anticancer activity against human COLO205 cells after 48 hrs by sulforhodamine B assay; assay type: functional; settings: COLO 205, 48 h; summary of the method: as §1
[5] = Anticancer activity against human HCC2998 cells after 48 hrs by sulforhodamine B assay; assay type: functional; settings: HCC 2998, 48 h; summary of the method: as §1
HCT-116 = experiment: Anticancer activity against human HCT116 cells after 48 hrs by sulforhodamine B assay; assay type: functional; settings: HCT-116, 48 h; summary of the method: as §1
HCT-15 = experiment: Anticancer activity against human HCT15 cells after 48 hrs by sulforhodamine B assay; assay type: functional; settings: HCT-15, 48 h; summary of the method: as §1
HT-29 = experiment: Anticancer activity against human HT-29 cells after 48 hrs by sulforhodamine B assay; assay type: functional; settings: HT-29, 48 h; summary of the method: as §1
KM12 = experiment: Anticancer activity against human KM12 cells after 48 hrs by sulforhodamine B assay; assay type: functional; settings: KM12, 48 h; summary of the method: as §1
SW-620 = experiment: Anticancer activity against human SW620 cells after 48 hrs by sulforhodamine B assay; assay type: functional; settings: SW-620, 48 h; summary of the method: as §2
SF-268 = experiment: Anticancer activity against human SF268 cells after 48 hrs by sulforhodamine B assay; assay type: functional; settings: SF-268, 48 h; summary of the method: as §1
[6] = Anticancer activity against human SF295 cells after 48 hrs by sulforhodamine B assay; assay type: functional; settings: SF-295, 48 h; summary of the method: as §1
[7] = Anticancer activity against human SF539 cells after 48 hrs by sulforhodamine B assay; assay type: functional; settings: SF-539, 48 h; summary of the method: as §1
SNB-19 = experiment: Anticancer activity against human SNB19 cells after 48 hrs by sulforhodamine B assay; assay type: functional; settings: SNB-19, 48 h; summary of the method: as §1
SNB-75 = experiment: Anticancer activity against human SNB75 cells after 48 hrs by sulforhodamine B assay; assay type: functional; settings: SNB-75, 48 h; summary of the method: as §1
U-251 = experiment: Anticancer activity against human U251 cells after 48 hrs by sulforhodamine B assay; assay type: functional; settings: U-251, 48 h; summary of the method: as §2
[8] = Anticancer activity against human LOXIMVI cells after 48 hrs by sulforhodamine B assay; assay type: functional; settings: LOX IMVI; summary of the method: as §1
Malme-3M = experiment: Anticancer activity against human MALME-3M cells after 48 hrs by sulforhodamine B assay; assay type: functional; summary of the method: as §1
M14 = experiment: Anticancer activity against human M14 cells after 48 hrs by sulforhodamine B assay; assay type: functional; settings: M14, 48 h; summary of the method: as §1
MDA-MB-435 = experiment: Anticancer activity against human MDA-MB-435 cells after 48 hrs by sulforhodamine B assay; assay type: functional; settings: MDA-MB-435, 48 h; summary of the method: as §1
SK-MEL-2 = experiment: Anticancer activity against human SK-MEL-2 cells after 48 hrs by sulforhodamine B assay; assay type: functional; settings: SK-MEL-2, 48 h; summary of the method: as §1
SK-MEL-28 = experiment: Anticancer activity against human SK-MEL-28 cells after 48 hrs by sulforhodamine B assay; assay type: functional; settings: SK-MEL-28, 48 h; summary of the method: as §1
SK-MEL-5 = experiment: Anticancer activity against human SK-MEL-5 cells after 48 hrs by sulforhodamine B assay; assay type: functional; settings: SK-MEL-5, 48 h; summary of the method: as §1
UACC-257 = experiment: Anticancer activity against human UACC257 cells after 48 hrs by sulforhodamine B assay; assay type: functional; settings: UACC-257, 48 h; summary of the method: as §2
IGROV-1 = experiment: Anticancer activity against human IGROV1 cells after 48 hrs by sulforhodamine B assay; assay type: functional; settings: IGROV-1, 48 h; summary of the method: as §1
OVCAR-3 = experiment: Anticancer activity against human OVCAR3 cells after 48 hrs by sulforhodamine B assay; assay type: functional; settings: OVCAR-3, 48 h; summary of the method: as §1
OVCAR-4 = experiment: Anticancer activity against human OVCAR4 cells after 48 hrs by sulforhodamine B assay; assay type: functional; settings: OVCAR-4, 48 h; summary of the method: as §1
OVCAR-5 = experiment: Anticancer activity against human OVCAR5 cells after 48 hrs by sulforhodamine B assay; assay type: functional; settings: OVCAR-5, 48 h; summary of the method: as §1
OVCAR-8 = experiment: Anticancer activity against human OVCAR8 cells after 48 hrs by sulforhodamine B assay; assay type: functional; settings: OVCAR-8, 48 h; summary of the method: as §1
[9] = Anticancer activity against human NCI-ADR-RES cells after 48 hrs by sulforhodamine B assay; assay type: functional; summary of the method: as §1
SK-OV-3 = experiment: Anticancer activity against human SKOV3 cells after 48 hrs by sulforhodamine B assay; assay type: functional; settings: SK-OV-3, 48 h; summary of the method: as §1
786-0 = experiment: Anticancer activity against human 786-0 cells after 48 hrs by sulforhodamine B assay; assay type: functional; settings: 786-0, 48 h; summary of the method: as §1
A498 = experiment: Anticancer activity against human A498 cells after 48 hrs by sulforhodamine B assay; assay type: functional; settings: A498, 48 h; summary of the method: as §1
ACHN = experiment: Anticancer activity against human ACHN cells after 48 hrs by sulforhodamine B assay; assay type: functional; summary of the method: as §1
CAKI-1 = experiment: Anticancer activity against human Caki1 cells after 48 hrs by sulforhodamine B assay; assay type: functional; settings: CAKI-1, 48 h; summary of the method: as §1
[10] = Anticancer activity against human RXF393 cells after 48 hrs by sulforhodamine B assay; assay type: functional; settings: RXF 393, 48 h; summary of the method: as §1
SN12C = experiment: Anticancer activity against human SN12C cells after 48 hrs by sulforhodamine B assay; assay type: functional; summary of the method: as §1
TK-10 = experiment: Anticancer activity against human TK10 cells after 48 hrs by sulforhodamine B assay; assay type: functional; settings: TK-10, 48 h; summary of the method: as §2
UO-31 = experiment: Anticancer activity against human UO31 cells after 48 hrs by sulforhodamine B assay; assay type: functional; settings: UO-31, 48 h; summary of the method: as §2
DU-145 = experiment: Anticancer activity against human DU145 cells after 48 hrs by sulforhodamine B assay; assay type: functional; settings: DU-145, 48 h; summary of the method: as §1
MCF7 = experiment: Anticancer activity against human MCF7 cells after 48 hrs by sulforhodamine B assay; assay type: functional; settings: MCF7, 48 h; summary of the method: as §1
MDA-MB-231 = experiment: Anticancer activity against human MDA-MB-231 cells after 48 hrs by sulforhodamine B assay; assay type: functional; settings: MDA-MB-231, 48 h; summary of the method: as §1
[11] = Anticancer activity against human Hs 578T cells after 48 hrs by sulforhodamine B assay; assay type: functional; summary of the method: as §1
BT-549 = experiment: Anticancer activity against human BT549 cells after 48 hrs by sulforhodamine B assay; assay type: functional; settings: BT-549, 48 h; summary of the method: as §1
T47D = experiment: Anticancer activity against human T47D cells after 48 hrs by sulforhodamine B assay; assay type: functional; summary of the method: as §2
MDA-MB-468 = experiment: Anticancer activity against human MDA-MB-468 cells after 48 hrs by sulforhodamine B assay; assay type: functional; settings: MDA-MB-468, 48 h; summary of the method: as §1
[12] = Anticancer activity against human OCI-AML3 cells expressing mutant NPM1 assessed as apoptosis for 48 hrs by annexin-V and TO-PRO3 staining based flow cytometry; assay type: functional, cell-based; settings: OCI-AML-3, 48 h
Summary of the method: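 OCI-AML3 cells (NPM1c+) in logarithmic growth, passaged 2–3 times weekly. Cells were exposed to the indicated compound concentrations for 48 hr, then stained with annexin V and TO-PRO 3. Percent apoptotic cells was read by flow cytometry. AP50 is the concentration at which 50% of cells undergo apoptosis.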

Compound: Cc1c(C=C2C(=O)NC(=S)NC2=O)c2ccccc2n1Cc1ccccc1
- GI50 (CCRF-CEM): 0.59 µM
- GI50 (HL-60(TB)): 0.29 µM
- GI50 (K562): 1.26 µM
- GI50 [1]: 1.71 µM
- GI50 [2]: 0.35 µM
- GI50 (SR): 0.34 µM
- GI50 (A549): 1.85 µM
- GI50 (HOP-62): 1.09 µM
- GI50 [3]: 0.4 µM
- GI50 (NCI-H226): 1.88 µM
- GI50 (NCI-H322M): 1.63 µM
- GI50 (NCI-H460): 0.98 µM
- GI50 (NCI-H522): 1.85 µM
- GI50 [4]: 1.33 µM
- GI50 [5]: 1.18 µM
- GI50 (HCT-116): 0.89 µM
- GI50 (HCT-15): 1.3 µM
- GI50 (HT-29): 1.37 µM
- GI50 (KM12): 0.95 µM
- GI50 (SW-620): 1.24 µM
- GI50 (SF-268): 1.26 µM
- GI50 [6]: 0.93 µM
- GI50 [7]: 1.14 µM
- GI50 (SNB-19): 1.31 µM
- GI50 (SNB-75): 1.51 µM
- GI50 (U-251): 1.16 µM
- GI50 [8]: 0.53 µM
- GI50 (Malme-3M): 2.31 µM
- GI50 (M14): 1.4 µM
- GI50 (MDA-MB-435): 1.15 µM
- GI50 (SK-MEL-2): 2.08 µM
- GI50 (SK-MEL-28): 1.66 µM
- GI50 (SK-MEL-5): 1.37 µM
- GI50 (UACC-257): 1.41 µM
- GI50 (IGROV-1): 0.97 µM
- GI50 (OVCAR-3): 1.18 µM
- GI50 (OVCAR-4): 1.24 µM
- GI50 (OVCAR-5): 1.75 µM
- GI50 (OVCAR-8): 1.13 µM
- GI50 [9]: 1.89 µM
- GI50 (SK-OV-3): 1.89 µM
- GI50 (786-0): 1.58 µM
- GI50 (A498): 1.56 µM
- GI50 (ACHN): 1.37 µM
- GI50 (CAKI-1): 1.57 µM
- GI50 [10]: 1.23 µM
- GI50 (SN12C): 1.15 µM
- GI50 (TK-10): 1.47 µM
- GI50 (UO-31): 0.88 µM
- GI50 (DU-145): 1.31 µM
- GI50 (MCF7): 0.7 µM
- GI50 (MDA-MB-231): 1.34 µM
- GI50 [11]: 0.51 µM
- GI50 (BT-549): 1.6 µM
- GI50 (T47D): 1.9 µM
- GI50 (MDA-MB-468): 0.51 µM
- AC50 [12]: 3.31 µM
